Laboratory results published in ChEMBL document CHEMBL4823330, “Piperazinyl Bicyclic Derivatives as Selective Ligands of the α2δ-1 Subunit of Voltage-Gated Calcium Channels” (ACS Med Chem Lett, 2021).
The source made the active and inactive calls. No cut-off for these calls is given here.

Columns and labels:
[1] = biological target: T1, Voltage-dependent calcium channel subunit alpha-2/delta-1 (Homo sapiens, UniProt P54289); experiment: Displacement of [3H]-gabapentin from human Cav alpha2delta1 expressed in CHO-K1 cell membranes incubated for 60 mins by scintillation counting method; set-up: species or system Membrane
How it was run: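 Radioligand binding with [3H]-gabapentin on α2δ-1-enriched membranes from CHO-K1 cells expressing human Cav2.2/β3/α2δ1. Compounds were first screened at 10 μM. Ki was calculated for those giving more than 50% inhibition. Values are mean ± SD of two determinations.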

CYP3A4 = CYP3A4 (Homo sapiens, UniProt P08684); experiment: Inhibition of recombinant CYP3A4 (unknown origin) using BFC as substrate at 1 uM measured after 30 mins in presence of NADPH generating system by fluorescence assay relative to control; assay type: ADME; conditions: recombinant CYP3A4, probe BFC
How it was run: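 Recombinant human CYP3A4 incubated with test compound at 1 μM. 7-Benzyloxy-4-trifluoromethylcoumarin (BFC) was the probe substrate, with fluorescence read-out, reported as percent inhibition.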

[2] = biological target: T1, Voltage-dependent calcium channel subunit alpha-2/delta-1; experiment: Displacement of [3H]-gabapentin from human Cav alpha2delta1 expressed in CHO-K1 cell membranes at 10 uM incubated for 60 mins by scintillation counting method relative to control; conditions: Membrane
How it was run: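 Human α2δ-1-enriched membranes from CHO-K1 cells stably expressing human Cav2.2/β3/α2δ1. Test compound at 10 μM competes with [3H]-gabapentin radioligand, and percent inhibition of specific binding is recorded. Compounds exceeding 50% inhibition go on to Ki determination, with Ki values given as the mean of two determinations.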

Mu-type opioid receptor = Mu-type opioid receptor (Homo sapiens, UniProt P35372); experiment: Binding affinity to mu opioid receptor (unknown origin)
[3] = biological target: Sigma non-opioid intracellular receptor 1 (Homo sapiens) (UniProt Q99720); experiment: Binding affinity to sigma 1 receptor (unknown origin)
[4] = biological target: Alpha-2A adrenergic receptor (Homo sapiens) (UniProt P08913); experiment: Binding affinity to alpha2A receptor (unknown origin)
[5] = biological target: 5-hydroxytryptamine receptor 1A (Homo sapiens) (UniProt P08908); experiment: Binding affinity to 5HT1A receptor (unknown origin)
[6] = biological target: Sodium-dependent dopamine transporter (Homo sapiens) (UniProt Q01959); experiment: Binding affinity to dopamine transporter (unknown origin)
[7] = biological target: Histamine H1 receptor (Homo sapiens) (UniProt P35367); experiment: Binding affinity to histamine H1 receptor (unknown origin)
[8] = biological target: Sodium-dependent serotonin transporter (Homo sapiens) (UniProt P31645); experiment: Binding affinity to serotonin transporter (unknown origin)
[9] = biological target: Alpha-1A adrenergic receptor (Homo sapiens) (UniProt P35348); experiment: Binding affinity to alpha1A receptor (unknown origin)
[10] = biological target: Kappa-type opioid receptor (Homo sapiens) (UniProt P41145); experiment: Binding affinity to kappa opioid receptor (unknown origin)
[11] = biological target: Sodium-dependent noradrenaline transporter (Homo sapiens) (UniProt P23975); experiment: Binding affinity to norepinephrine transporter (unknown origin)
[12] = biological target: 5-hydroxytryptamine receptor 2B (Homo sapiens) (UniProt P41595); experiment: Binding affinity to 5HT2B receptor (unknown origin)
[13] = biological target: Delta-type opioid receptor (Homo sapiens) (UniProt P41143); experiment: Binding affinity to delta opioid receptor (unknown origin)
[14] = Metabolic stability in rat liver microsomes assessed as intrinsic clearance per mg protein at 1 uM measured upto 60 mins in presence of NADPH generating system by UPLC-MS/MS analysis; assay type: ADME, Microsome; conditions: read-out: CLH
CYP2D6 = CYP2D6 (Homo sapiens, UniProt P10635); experiment: Inhibition of CYP2D6 (unknown origin) at 1 uM relative to control; assay type: ADME
How it was run: (§1)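 Recombinant human CYP isoforms (1A2, 2C9, 2C19, 2D6) were each tested with compound at 1 μM. Read-out is percent inhibition.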

CYP1A2 = CYP1A2 (Homo sapiens, UniProt P05177); experiment: Inhibition of CYP1A2 (unknown origin) at 1 uM relative to control; assay type: ADME; how it was run: as §1
[15] = Efflux ratio of permeability in human Caco2 cells; assay type: ADME, cell-based; conditions: Caco-2
[16] = Induction of motor coordination impairment in CD1 mouse assessed as latency to fall at 20 mg/kg, ip measured upto 180 mins by rotarod test; assay type: organism-based; conditions: in vivo, 3 h
How it was run: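 Mice were dosed at 20 mg/kg ip, with vehicle and pregabalin groups run in the same paradigm. Latency to fall from the elevated rotating drum was recorded at 30, 120 and 180 min after administration.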

[17] = Cmax in CD1 mouse at 20 mg/kg, ip measured upto 24 hrs by UPLC-MS/MS analysis; assay type: ADME, organism-based; set-up: route intraperitoneal, dose 20 mg/kg, time <=24; conditions: in vivo
How it was run: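 Male CD1 mice given a single ip dose of 20 mg/kg. Cmax was taken from the plasma concentration profile.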

[18] = biological target: Voltage-gated inwardly rectifying potassium channel KCNH2 (Homo sapiens, UniProt Q12809); experiment: Inhibition of human ERG
[19] = Permeability of compound in human Caco2 cells; assay type: ADME, cell-based; conditions: Caco-2, read-out: permeability
CYP2C19 = CYP2C19 (Homo sapiens, UniProt P33261); experiment: Inhibition of CYP2C19 (unknown origin) at 1 uM relative to control; assay type: ADME; how it was run: as §1
CYP2C9 = CYP2C9 (Homo sapiens, UniProt P11712); experiment: Inhibition of CYP2C9 (unknown origin) at 1 uM relative to control; assay type: ADME; how it was run: as §1
[20] = Metabolic stability in human liver microsomes assessed as intrinsic clearance per mg protein at 1 uM measured upto 60 mins in presence of NADPH generating system by UPLC-MS/MS analysis; assay type: ADME, Microsome; conditions: read-out: CLH
[21] = Metabolic stability in mouse liver microsomes assessed as intrinsic clearance per mg protein at 1 uM measured upto 60 mins in presence of NADPH generating system by UPLC-MS/MS analysis; assay type: ADME, Microsome; conditions: read-out: CLH
[22] = Lipophilicity, logP of compound; assay type: physicochemical; conditions: octanol/water
Mus musculus = experiment: Analgesic activity in CD1 mouse model of capsaicin-induced mechanical hypersensitivity assessed as reduction in mechanical hypersensitivity at 20 mg/kg, ip administered 30 mins prior to capsaicin stimulation and measured after 15 mins; assay type: functional; set-up: scale not given: the % may be the effect or the level left; conditions: time 45 min, 0.75 h
How it was run: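 Male CD1 mice, 8–12 per group, given 20 mg/kg ip alongside vehicle and pregabalin comparator groups. Capsaicin test read out as percentage reduction in capsaicin-induced mechanical hypersensitivity.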

[23] = Lipophilicity, logD of compound at pH 7.4; assay type: physicochemical; conditions: buffer
[24] = AUC(0 to t) in CD1 mouse at 20 mg/kg, ip measured upto 24 hrs by UPLC-MS/MS analysis; assay type: ADME, organism-based; set-up: route intraperitoneal, dose 20 mg/kg, time <=24; conditions: in vivo

T1 sequence (P54289 25-956 limits assumed): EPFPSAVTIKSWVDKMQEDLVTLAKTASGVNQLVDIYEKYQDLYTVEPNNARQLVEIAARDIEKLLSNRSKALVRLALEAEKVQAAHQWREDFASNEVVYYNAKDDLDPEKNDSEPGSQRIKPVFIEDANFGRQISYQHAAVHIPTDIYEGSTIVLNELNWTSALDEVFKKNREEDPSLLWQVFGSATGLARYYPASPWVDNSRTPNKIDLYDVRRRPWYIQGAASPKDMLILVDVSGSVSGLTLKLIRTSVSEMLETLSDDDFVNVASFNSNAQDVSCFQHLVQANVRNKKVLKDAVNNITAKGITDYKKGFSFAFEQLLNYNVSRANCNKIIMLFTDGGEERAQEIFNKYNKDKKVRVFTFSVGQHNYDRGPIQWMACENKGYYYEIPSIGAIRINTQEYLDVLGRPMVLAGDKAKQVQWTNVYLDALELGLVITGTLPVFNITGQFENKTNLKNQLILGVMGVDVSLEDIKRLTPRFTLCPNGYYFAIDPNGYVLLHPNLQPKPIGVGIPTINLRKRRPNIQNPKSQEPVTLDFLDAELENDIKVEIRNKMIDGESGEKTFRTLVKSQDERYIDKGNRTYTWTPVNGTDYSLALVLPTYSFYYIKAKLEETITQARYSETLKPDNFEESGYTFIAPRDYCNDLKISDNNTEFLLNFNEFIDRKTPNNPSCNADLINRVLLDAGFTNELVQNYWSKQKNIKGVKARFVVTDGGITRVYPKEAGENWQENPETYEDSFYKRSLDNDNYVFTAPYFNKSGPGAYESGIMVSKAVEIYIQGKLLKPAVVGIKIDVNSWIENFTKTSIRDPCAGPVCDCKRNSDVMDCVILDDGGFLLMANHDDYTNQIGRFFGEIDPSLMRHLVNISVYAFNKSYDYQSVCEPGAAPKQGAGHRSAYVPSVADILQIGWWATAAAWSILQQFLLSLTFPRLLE
T1 sequence (P54289 957-1103 limits assumed): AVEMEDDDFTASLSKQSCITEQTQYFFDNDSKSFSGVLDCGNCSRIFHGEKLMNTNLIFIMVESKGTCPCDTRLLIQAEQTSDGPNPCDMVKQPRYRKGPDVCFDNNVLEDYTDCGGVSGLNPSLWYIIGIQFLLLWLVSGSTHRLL
Sequence of CYP3A4 (P08684 whole entry): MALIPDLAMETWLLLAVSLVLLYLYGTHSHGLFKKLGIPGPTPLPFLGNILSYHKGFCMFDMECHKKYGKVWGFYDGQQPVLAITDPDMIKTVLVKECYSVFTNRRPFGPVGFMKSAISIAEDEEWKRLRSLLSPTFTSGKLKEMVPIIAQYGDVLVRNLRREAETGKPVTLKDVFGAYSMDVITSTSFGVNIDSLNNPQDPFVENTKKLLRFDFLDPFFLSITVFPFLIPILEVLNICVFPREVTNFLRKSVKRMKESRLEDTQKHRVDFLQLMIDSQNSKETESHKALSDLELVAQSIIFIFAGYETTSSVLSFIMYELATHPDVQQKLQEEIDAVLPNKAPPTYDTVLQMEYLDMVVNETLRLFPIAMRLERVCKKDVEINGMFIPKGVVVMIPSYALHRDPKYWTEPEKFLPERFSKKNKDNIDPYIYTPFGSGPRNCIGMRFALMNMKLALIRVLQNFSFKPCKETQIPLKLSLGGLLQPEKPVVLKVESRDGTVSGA
Sequence of Mu-type opioid receptor (P35372 whole entry): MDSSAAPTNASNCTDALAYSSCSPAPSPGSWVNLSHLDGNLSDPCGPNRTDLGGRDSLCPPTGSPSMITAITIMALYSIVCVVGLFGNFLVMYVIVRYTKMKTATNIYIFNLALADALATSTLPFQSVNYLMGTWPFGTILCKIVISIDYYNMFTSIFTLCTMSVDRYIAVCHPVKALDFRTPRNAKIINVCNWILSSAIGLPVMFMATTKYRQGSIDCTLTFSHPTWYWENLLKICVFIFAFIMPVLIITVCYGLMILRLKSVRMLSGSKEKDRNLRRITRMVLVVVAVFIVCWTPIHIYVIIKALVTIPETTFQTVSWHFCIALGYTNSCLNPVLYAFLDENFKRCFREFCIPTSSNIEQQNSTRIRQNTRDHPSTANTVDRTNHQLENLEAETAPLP
Sequence of 5-hydroxytryptamine receptor 2B (Homo sapiens) (P41595 whole entry): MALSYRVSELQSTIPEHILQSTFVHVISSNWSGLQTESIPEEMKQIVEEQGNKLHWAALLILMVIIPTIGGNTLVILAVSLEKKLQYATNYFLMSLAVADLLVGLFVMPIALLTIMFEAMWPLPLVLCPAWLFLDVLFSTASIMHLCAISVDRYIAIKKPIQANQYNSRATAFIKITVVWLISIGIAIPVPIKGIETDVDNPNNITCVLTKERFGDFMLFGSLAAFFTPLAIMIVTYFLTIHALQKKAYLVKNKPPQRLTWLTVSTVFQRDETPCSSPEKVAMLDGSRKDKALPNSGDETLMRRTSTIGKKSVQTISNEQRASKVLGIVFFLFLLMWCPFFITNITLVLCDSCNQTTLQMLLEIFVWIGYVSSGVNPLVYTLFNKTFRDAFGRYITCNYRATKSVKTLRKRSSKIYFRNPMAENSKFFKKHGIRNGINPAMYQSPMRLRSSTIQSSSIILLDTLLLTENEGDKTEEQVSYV
Sequence of Histamine H1 receptor (Homo sapiens) (P35367 whole entry): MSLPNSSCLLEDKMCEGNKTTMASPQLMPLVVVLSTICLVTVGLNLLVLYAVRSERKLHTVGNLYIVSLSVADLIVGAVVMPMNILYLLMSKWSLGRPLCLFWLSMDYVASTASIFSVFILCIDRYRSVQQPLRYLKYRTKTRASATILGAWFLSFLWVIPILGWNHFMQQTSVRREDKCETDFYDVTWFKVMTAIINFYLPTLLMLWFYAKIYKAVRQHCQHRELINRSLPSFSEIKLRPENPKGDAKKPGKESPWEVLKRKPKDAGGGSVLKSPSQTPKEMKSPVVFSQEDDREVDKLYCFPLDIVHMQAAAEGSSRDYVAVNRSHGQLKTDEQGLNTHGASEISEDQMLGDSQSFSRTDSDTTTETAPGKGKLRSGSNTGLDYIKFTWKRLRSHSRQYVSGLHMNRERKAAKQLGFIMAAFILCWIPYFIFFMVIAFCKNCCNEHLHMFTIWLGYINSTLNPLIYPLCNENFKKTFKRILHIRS
Sequence of Sodium-dependent dopamine transporter (Homo sapiens) (Q01959 whole entry): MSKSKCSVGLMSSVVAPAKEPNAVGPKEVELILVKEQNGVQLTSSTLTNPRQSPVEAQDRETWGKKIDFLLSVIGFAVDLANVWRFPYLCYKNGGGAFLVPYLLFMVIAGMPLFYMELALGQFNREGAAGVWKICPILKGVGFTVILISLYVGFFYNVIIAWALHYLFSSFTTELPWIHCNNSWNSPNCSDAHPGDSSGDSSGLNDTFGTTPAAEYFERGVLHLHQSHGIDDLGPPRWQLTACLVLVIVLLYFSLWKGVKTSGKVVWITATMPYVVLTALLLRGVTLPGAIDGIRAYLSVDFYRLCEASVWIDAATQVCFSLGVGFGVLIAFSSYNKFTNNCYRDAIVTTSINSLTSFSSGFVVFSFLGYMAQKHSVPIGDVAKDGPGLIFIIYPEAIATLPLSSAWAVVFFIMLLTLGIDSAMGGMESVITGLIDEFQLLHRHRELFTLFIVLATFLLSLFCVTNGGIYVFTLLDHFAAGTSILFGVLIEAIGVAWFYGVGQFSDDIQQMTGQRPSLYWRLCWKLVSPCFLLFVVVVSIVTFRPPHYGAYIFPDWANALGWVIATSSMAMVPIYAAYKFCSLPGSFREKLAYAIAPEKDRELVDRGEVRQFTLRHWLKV
Sequence of Alpha-2A adrenergic receptor (Homo sapiens) (P08913 whole entry): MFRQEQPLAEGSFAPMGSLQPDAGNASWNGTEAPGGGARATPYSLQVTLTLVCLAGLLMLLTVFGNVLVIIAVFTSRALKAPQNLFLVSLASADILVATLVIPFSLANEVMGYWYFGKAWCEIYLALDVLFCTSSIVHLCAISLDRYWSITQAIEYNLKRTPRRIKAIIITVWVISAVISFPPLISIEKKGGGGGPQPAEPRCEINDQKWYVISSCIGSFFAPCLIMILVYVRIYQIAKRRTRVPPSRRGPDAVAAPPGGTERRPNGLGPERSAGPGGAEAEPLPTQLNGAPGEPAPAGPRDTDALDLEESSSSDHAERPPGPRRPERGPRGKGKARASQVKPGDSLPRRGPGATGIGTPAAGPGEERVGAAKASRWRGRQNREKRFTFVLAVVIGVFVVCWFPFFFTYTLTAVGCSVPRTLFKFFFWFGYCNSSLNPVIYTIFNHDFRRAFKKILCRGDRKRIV
Sequence of Sodium-dependent serotonin transporter (Homo sapiens) (P31645 whole entry, looked up): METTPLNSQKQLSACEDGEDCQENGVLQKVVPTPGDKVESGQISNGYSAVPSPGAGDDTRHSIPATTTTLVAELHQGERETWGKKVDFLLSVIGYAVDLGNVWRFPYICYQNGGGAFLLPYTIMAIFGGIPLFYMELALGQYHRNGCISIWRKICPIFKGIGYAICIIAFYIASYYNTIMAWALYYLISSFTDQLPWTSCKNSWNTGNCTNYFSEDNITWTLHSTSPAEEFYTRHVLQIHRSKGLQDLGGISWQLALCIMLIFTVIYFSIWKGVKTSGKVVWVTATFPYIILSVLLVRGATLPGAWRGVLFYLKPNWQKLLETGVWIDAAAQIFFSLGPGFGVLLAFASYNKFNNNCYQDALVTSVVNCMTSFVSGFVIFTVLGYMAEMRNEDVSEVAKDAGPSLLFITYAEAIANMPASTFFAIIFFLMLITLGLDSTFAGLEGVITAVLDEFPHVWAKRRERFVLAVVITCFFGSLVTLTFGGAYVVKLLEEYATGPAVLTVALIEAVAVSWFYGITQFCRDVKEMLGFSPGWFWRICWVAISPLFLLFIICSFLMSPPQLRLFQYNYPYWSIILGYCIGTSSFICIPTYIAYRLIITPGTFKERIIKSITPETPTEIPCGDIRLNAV
Sequence of Sigma non-opioid intracellular receptor 1 (Homo sapiens) (Q99720 whole entry): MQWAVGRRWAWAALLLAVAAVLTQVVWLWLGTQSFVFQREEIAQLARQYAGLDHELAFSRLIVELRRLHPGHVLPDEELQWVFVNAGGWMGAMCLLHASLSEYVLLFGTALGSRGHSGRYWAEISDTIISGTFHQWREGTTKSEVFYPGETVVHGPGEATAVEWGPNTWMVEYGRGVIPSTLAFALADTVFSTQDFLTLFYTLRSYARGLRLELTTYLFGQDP

SMILES	Ki [1] [nM]	inhibition at 0.5 h, 1 µM (CYP3A4) [%]	other results
COCCn1c(C(C)N2CCNCC2)nc2ccccc2c1=O (stereo not drawn)	4900	0	–
CCCC(c1nc2ccc(NCC)cc2c(=O)n1CC)N1C[C@@H](C)N[C@@H](C)C1 (stereo partly drawn)	44	69	–
CCC[C@@H](c1nc2ccc(Br)cc2c(=O)n1CC)N1CCN[C@H](C)C1	> 1000	21	–
CCC[C@H](c1nc2ccc(Br)cc2c(=O)n1CC)N1CCNC(C)(C)C1	1580	72	–
COCCn1c(CN2CCNCC2)nc2ccccc2c1=O	> 10000	6	inhibition [2]: < 50%
CCCC(c1nc2cc(-c3ccncc3)ccc2c(=O)n1CC)N1C[C@@H](C)N[C@@H](C)C1 (stereo partly drawn)	18	97	–
CCCC(c1nc2ccc(Br)cc2c(=O)n1CC)N1CCC(NC)CC1 (stereo not drawn)	436	83	–
COCCn1c(C(CC2CC2)N2C[C@@H](C)N[C@@H](C)C2)nc2ccccc2c1=O (stereo partly drawn)	413	94	–
CCCCC(c1nc2ccccc2c(=O)n1CCOC)N1C[C@@H](C)N[C@@H](C)C1 (stereo partly drawn)	1340	97	–
CCC(c1nc2ccccc2c(=O)n1CCOC)N1CCNCC1 (stereo not drawn)	1810	37	–
CCCC(c1nc2c(Br)cccc2c(=O)n1CC)N1C[C@@H](C)N[C@@H](C)C1 (stereo partly drawn)	> 1000	–	–
CCCC(c1nc2ccccc2c(=O)n1Cc1ccccc1)N1C[C@@H](C)N[C@@H](C)C1 (stereo partly drawn)	4820	98	–
CCC[C@H](c1nc2ccc(Br)cc2c(=O)n1CC)N1CCN[C@@H](CC)C1	123	97	–
CCC[C@@H](c1nc2ccc(Br)cc2c(=O)n1CC)N1C[C@@H](C)N[C@@H](C)C1	2900	88	–
CCC[C@H](c1nc2ccc(Br)cc2c(=O)n1CC)N1CCN[C@H](C)C1	16	51	Activity (Mu-type opioid receptor): Active; Activity [3]: Active; Activity [4]: Active; Activity [5]: Active; Activity [6]: Active; Activity [7]: Active; Activity [8]: Active; Activity [9]: Active; Activity [10]: Active; Activity [11]: Active; Activity [12]: Active; Activity [13]: Active
CCC[C@H](c1nc2ccncc2c(=O)n1CC)N1CCN[C@H](C)C1	6	46	microsomal CLint at 1 µM [14]: 3.9 µL/min/mg; inhibition at 1 µM (CYP2D6): < 50%; inhibition at 1 µM (CYP1A2): < 50%; efflux ratio [15]: 5.4; Activity [16]: Non-Toxic; Cmax [17]: 3070 ng/mL; IC50 [18]: > 10000 nM; Papp [19]: 4.3 ×10⁻⁶ cm/s; inhibition at 1 µM (CYP2C19): < 50%; inhibition at 1 µM (CYP2C9): < 50%; microsomal CLint at 1 µM [20]: 2.6 µL/min/mg; microsomal CLint at 1 µM [21]: 4.1 µL/min/mg; logP [22]: 2.22; Activity (Mus musculus): 69%; logD [23]: 0.49; AUC(0-t) at 24 h [24]: 8050 ng·h/mL
CCCC(c1nc2ccccc2c(=O)n1Cc1ccco1)N1C[C@@H](C)N[C@@H](C)C1 (stereo partly drawn)	230	99	–
CCCC(c1nc2ccccc2c(=O)n1C)N1C[C@@H](C)N[C@@H](C)C1 (stereo partly drawn)	73	80	–

SMILES	Ki [1] [nM]	inhibition at 0.5 h, 1 µM (CYP3A4) [%]	other results
CCC(c1nc2ccccc2c(=O)n1CCOC)N1C[C@@H](C)N[C@@H](C)C1 (stereo partly drawn)	761	86	–
CCC(c1nc2ccccc2c(=O)n1CCCOC)N1C[C@@H](C)N[C@@H](C)C1 (stereo partly drawn)	> 10000	–	inhibition [2]: < 50%
CCCC(c1nc2ccccc2c(=O)n1CCOC)N1C[C@@H](C)N[C@@H](C)C1 (stereo partly drawn)	241	94	–
CCC[C@@H](c1nc2ccc(Br)cc2c(=O)n1CC)N1CCN[C@@H](C)C1	479	33	–
CCCC(c1nc2cccc(Br)c2c(=O)n1CC)N1C[C@@H](C)N[C@@H](C)C1 (stereo partly drawn)	66	95	–
CCCC(c1nc2ccc(C#N)cc2c(=O)n1CC)N1C[C@@H](C)N[C@@H](C)C1 (stereo partly drawn)	288	70	–
CC(C)C[C@H](CN)CC(=O)O [PREGABALIN]	–	43	Activity [16]: Toxic; Activity (Mus musculus): 34%
CCC[C@@H](c1nc2ccncc2c(=O)n1CC)N1CCN[C@@H](C)C1	> 1000	44	–
CCC[C@@H](c1nc2ccncc2c(=O)n1CC)N1CCN[C@H](C)C1	> 1000	15	–
CCC[C@H](c1nc2ccc(Br)cc2c(=O)n1CC)N1CCN[C@@H](C)C1	91	73	Ki (Mu-type opioid receptor): 157 nM; Activity [3]: Active; Activity [4]: Active; Activity [5]: Active; Activity [6]: Active; Activity [7]: Active; Activity [8]: Active; Activity [9]: Active; Activity [10]: Active; Activity [11]: Active; Activity [12]: Active; Activity [13]: Active
CCCC(c1nc2ccc(-c3ccncc3)cc2c(=O)n1CC)N1C[C@@H](C)N[C@@H](C)C1 (stereo partly drawn)	38	92	–
CCCC(c1nc2cc(Br)ccc2c(=O)n1CC)N1C[C@@H](C)N[C@@H](C)C1 (stereo partly drawn)	15	97	–
CCCC(c1nc2ccc(Br)cc2c(=O)n1CC)N1C[C@@H](C)N[C@@H](C)C1 (stereo partly drawn)	16	95	–
CCCC(c1nc2ccccc2c(=O)n1CC)N1C[C@@H](C)N[C@@H](C)C1 (stereo partly drawn)	36	85	–
CCC[C@H](c1nc2ccncc2c(=O)n1CC)N1CCN[C@@H](C)C1	27	56	–
CCC[C@H](c1nc2ccc(Br)cc2c(=O)n1CC)N1C[C@@H](C)N[C@@H](C)C1	8	94	–
CCCC(c1nc2ccccc2c(=O)n1CCOC)N1CCNCC1 (stereo not drawn)	638	67	–
CCCC(c1nc2ccc(Br)cc2c(=O)n1CC)N1CCNCC1 (stereo not drawn)	76	65	–
